In data set [1] the test system is Mus musculus. In words: Anticonvulsant activity in CF-1 mouse model of subcutaneous pentylenetetrazole-induced seizure assessed as reduction in convulsions at 30 mg/kg, ip measured at 4 hrs post dose. It is filed as functional, organism-based. In short, it runs like this: (§1)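 Mice dosed i.p., then given pentylenetetrazole 85 mg/kg in 0.9% NaCl s.c. into the posterior midline of the neck. Seizures watched for at least 30 min. Scored as protected / tested at 0.5 and 4 h.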

Data set [2] has as its system Mus musculus. The data set can be described thus: Anticonvulsant activity in CF-1 mouse model of subcutaneous pentylenetetrazole-induced seizure assessed as reduction in convulsions at 300 mg/kg, ip measured at 0.5 hrs post dose. It is filed as functional, organism-based. The method in brief: as §1
The test system of data set [3] is Mus musculus. In words: Anticonvulsant activity in CF-1 mouse model of subcutaneous pentylenetetrazole-induced seizure assessed as reduction in convulsions at 100 mg/kg, ip measured at 4 hrs post dose. The format is functional, organism-based. In short, it runs like this: as §1
Data set [4] in a line: Neurotoxicity in CF-1 mouse at 30 mg/kg, ip measured after 4 hrs by rotarod test. Particulars: in vivo. The format is toxicity, organism-based. The method in brief:
(§2)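 Mice dosed i.p. were placed on a 1 in. knurled rod turning at 6 rpm. Toxicity was scored as failure to keep balance for at least 1 min, i.e. falling off three or more times. Results are reported as animals showing toxicity / animals tested at each time point.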
For orientation: The rotarod test checks motor coordination on a turning rod.

Data set [5] has as its system Mus musculus. The data set can be described thus: Anticonvulsant activity in CF-1 mouse model of subcutaneous pentylenetetrazole-induced seizure assessed as reduction in convulsions at 30 mg/kg, ip measured at 0.5 hrs post dose. The format is functional, organism-based. The method in brief: as §1
Data set [6] relates to Mus musculus. The data set can be described thus: Anticonvulsant activity in CF-1 mouse model of maximal electroshock-induced seizure assessed as suppression of tonic hind limb extension at 300 mg/kg, ip measured at 0.5 hrs post dose. The format is functional, organism-based. In short, it runs like this:
(§3)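 Mice dosed i.p. and given maximal electroshock at 50 mA. Read-out is protection, reported as number protected / number tested at 0.25, 0.5, 1 and 4 h after dosing.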
In general terms: Protection in the maximal electroshock model is a classic sign of anticonvulsant action.

In data set [7] the test system is Mus musculus. In words: Anticonvulsant activity in CF-1 mouse model of maximal electroshock-induced seizure assessed as suppression of tonic hind limb extension at 100 mg/kg, ip measured at 4 hrs post dose. It is filed as functional, organism-based. The method in brief:
as §3

In data set [8] the test system is Mus musculus. In words: Anticonvulsant activity in CF-1 mouse model of maximal electroshock-induced seizure assessed as suppression of tonic hind limb extension at 30 mg/kg, ip measured at 4 hrs post dose. It is filed as functional, organism-based. The method in brief:
as §3

Data set [9] relates to Mus musculus. The data set can be described thus: Anticonvulsant activity in CF-1 mouse model of subcutaneous pentylenetetrazole-induced seizure assessed as reduction in convulsions at 300 mg/kg, ip measured at 4 hrs post dose. The format is functional, organism-based. In short, it runs like this:
as §1

Data set [10] is described as follows: Neurotoxicity in CF-1 mouse at 100 mg/kg, ip measured after 4 hrs by rotarod test. It is filed as toxicity, organism-based. Particulars: in vivo. In short, it runs like this: as §2
The subject of data set [11] is Mus musculus. The data set can be described thus: Anticonvulsant activity in CF-1 mouse model of maximal electroshock-induced seizure assessed as suppression of tonic hind limb extension at 100 mg/kg, ip measured at 0.5 hrs post dose. It is filed as functional, organism-based. The method in brief:
as §3

A short description of data set [12]: Neurotoxicity in CF-1 mouse at 300 mg/kg, ip measured after 0.5 hrs by rotarod test. The format is toxicity, organism-based. Particulars: in vivo. In short, it runs like this: as §2
Data set [13] is described as follows: Neurotoxicity in CF-1 mouse at 100 mg/kg, ip measured after 0.5 hrs by rotarod test. It is filed as toxicity, organism-based. Particulars: in vivo. In short, it runs like this: as §2
Data set [14] relates to Mus musculus. The data set can be described thus: Anticonvulsant activity in CF-1 mouse model of subcutaneous pentylenetetrazole-induced seizure assessed as reduction in convulsions at 100 mg/kg, ip measured at 0.5 hrs post dose. The format is functional, organism-based. In short, it runs like this: as §1
A short description of data set [15]: Neurotoxicity in CF-1 mouse at 30 mg/kg, ip measured after 0.5 hrs by rotarod test. It is filed as toxicity, organism-based. To be noted: in vivo. The method in brief: as §2
In data set [16] the test system is Mus musculus. In words: Anticonvulsant activity in CF-1 mouse model of maximal electroshock-induced seizure assessed as suppression of tonic hind limb extension at 300 mg/kg, ip measured at 4 hrs post dose. It is filed as functional, organism-based. The method in brief:
as §3

For data set [17], the system named is Mus musculus. In words: Anticonvulsant activity in CF-1 mouse model of maximal electroshock-induced seizure assessed as suppression of tonic hind limb extension at 30 mg/kg, ip measured at 0.5 hrs post dose. The format is functional, organism-based. The method in brief: as §3
Data set [18] in a line: Neurotoxicity in CF-1 mouse at 300 mg/kg, ip measured after 4 hrs by rotarod test. Particulars: in vivo. It is filed as toxicity, organism-based. The method in brief:
as §2

The subject of data set [19] is Mus musculus. The data set can be described thus: Anticonvulsant activity in CF-1 mouse model of maximal electroshock-induced seizure assessed as suppression of tonic hind limb extension at 100 mg/kg, ip measured at 1 hr post dose. It is filed as functional, organism-based. The method in brief:
as §3

Data set [20] in a line: Neurotoxicity in CF-1 mouse at 100 mg/kg, ip measured after 0.25 hrs by rotarod test. It is filed as toxicity, organism-based. To be noted: in vivo. The method in brief:
as §2

Data set [21] can be described thus: Neurotoxicity in CF-1 mouse at 100 mg/kg, ip measured after 1 hr by rotarod test. The format is toxicity, organism-based. To be noted: in vivo. In short, it runs like this:
as §2

The test system of data set [22] is Mus musculus. In words: Anticonvulsant activity in CF-1 mouse model of maximal electroshock-induced seizure assessed as suppression of tonic hind limb extension at 100 mg/kg, ip measured at 0.25 hrs post dose. The format is functional, organism-based. In short, it runs like this:
as §3

Molecules are shown by their SMILES. The source made the active and inactive calls. No cut-off for these calls is given here.

`Cc1cc(C)c(OCC(=O)NCC(O)c2ccccc2)c(C)c1` (stereo not drawn): the result in [1], in data set [2], in [3], in data set [5], in [6] and in data set [7] was inactive. Moreover, the outcome in data set [8], in [9], in data set [11], in [14], in [16] and in data set [17] was inactive. Moreover, the Activity entry in [4] is recorded as “Non-Toxic”; in data set [10] it was “Non-Toxic”; in data set [12] it was “Toxic”; in data set [13], “Non-Toxic”; in data set [15], “Non-Toxic”; in [18], “Non-Toxic”.

For `CCC(CO)NC(=O)COc1c(C)cc(C)cc1C` (stereo not drawn), the result in data set [1], in data set [2], in data set [3], in [19], in [5] and in [7] was inactive. Besides, the outcome in [8], in data set [9], in data set [11], in data set [14], in data set [16] and in [17] was inactive. In addition, in data set [22], the result was inactive. The Activity result in data set [4], in data set [10], in data set [20], in [21], in data set [15] and in data set [18] was “Non-Toxic” each time. Moreover, the result in data set [6] was Active.

`Cc1cccc(C)c1OCC(=O)N[C@@H](C)CO`: the result in data set [1], in [2], in data set [3], in data set [5], in data set [7] and in data set [8] was inactive. The outcome in [9], in [11], in [14] and in data set [17] was inactive. In addition, the Activity result in data set [4] is listed as “Non-Toxic”. The result in [6] and in [16] was Active.

As to `CCC(NC(=O)COc1c(C)cc(C)cc1C)C(N)=O` (stereo not drawn), the result in data set [1], in data set [2], in data set [3], in data set [19], in data set [5] and in data set [7] was inactive. For the same compound, the outcome in data set [8], in data set [9], in data set [11], in data set [14], in data set [16] and in data set [17] was inactive. Besides, the result in [22] was inactive. Also, the Activity result in [4], in data set [10], in [20], in [21], in data set [13] and in data set [15] was “Non-Toxic” each time. Further, in [18], the Activity result is recorded as “Non-Toxic”. Moreover, the outcome in [6] was Active.

For `Cc1cccc(C)c1OCC(=O)NC(C)C(=O)O` (stereo not drawn), the outcome in [1], in [2], in [3], in [5], in data set [6] and in [7] was inactive. Also, the result in [8], in data set [9], in [11], in data set [14], in data set [16] and in data set [17] was inactive. In addition, the Activity result in [4], in [10], in [12], in data set [13], in data set [15] and in data set [18] was “Non-Toxic” in each case.

For `Cc1cccc(C)c1OCC(=O)N[C@@H](C)C(=O)O`, the outcome in data set [1], in data set [2], in data set [3], in data set [5], in [6] and in data set [7] was inactive. Besides, the result in data set [8], in [9], in data set [11], in data set [14], in [16] and in [17] was inactive. Besides, the Activity entry in [4], in [10], in [12], in data set [13], in [15] and in data set [18] was “Non-Toxic” throughout.

On to `Cc1cccc(C)c1OCC(=O)N[C@H](C)C(N)=O`, for which the outcome in data set [2], in data set [3], in data set [19], in data set [5], in data set [7] and in data set [8] was inactive. Further, the result in data set [9], in [11], in data set [14], in data set [16], in [17] and in data set [22] was inactive. The Activity entry in data set [4], in data set [10], in data set [20], in data set [15] and in [18] was “Non-Toxic” throughout. Also, the result in [6] was Active.

With `Cc1cccc(C)c1OCC(=O)NCCc1ccccc1`, the outcome in data set [1], in data set [2], in [3], in [5], in data set [6] and in data set [7] was inactive. The result in [8], in data set [9], in data set [11], in data set [14], in data set [16] and in data set [17] was inactive. Further, the Activity result in data set [4], in data set [10], in [13], in data set [15] and in data set [18] was “Non-Toxic” throughout.
